# Shown are actives, neighbours in structure and some others; about 1.9% of the full set was active somewhere.
# proCasp3 act – activators of human procaspase-3 D3A mutant, primary screen, biochemical, absorbance, PC-3 D3A mutant, single concentration; Caspase-3 (Homo sapiens), P42574; AID 463141, 2010; activation, % at 8.5 µM; recombinant procaspase-3 D3A, Ac-DEVD-pNA absorbance 405 nm; 0.11% of 330,000 active;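 active = activation above the mean of all tested compounds plus 3 SD, cut at about 21% in these data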;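 also: 0% = DMSO alone and 100% = DMSO wells spiked with extra 5 µM PC-3 D3A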
#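 Assay system – Procaspase-3 D3A mutant, all three cleavage aspartates alanine · Controls – DMSO-only low control, 5 µM PC-3 D3A high control · Schedule – 1 h compound preincubation, 2 h substrate hydrolysis at 25 °C · Signal – 405 nm absorbance of p-nitroaniline, reads at 0 and 120 min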
# UBC13 inh – UBC13 polyubiquitin chain formation inhibitors, primary screen, biochemical, TR-FRET, uHTS; Ubiquitin-conjugating enzyme E2 N (Homo sapiens), P61088; inhibition, % at 20 µM; 0.47% of 330,000 active; AID 485273, 2010; in the data active = inhibition above about 45%, passing the limit was not always enough
# Target sequence (P61088 whole entry, looked up): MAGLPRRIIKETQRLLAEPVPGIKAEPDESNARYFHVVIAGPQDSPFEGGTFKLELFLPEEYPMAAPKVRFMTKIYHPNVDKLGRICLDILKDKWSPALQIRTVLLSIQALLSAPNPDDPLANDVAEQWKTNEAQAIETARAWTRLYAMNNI
# procasp7 counter – procaspase-7 activators, primary screen, counter-screen for procaspase-3 activator project, biochemical, absorbance, HTS, human; Caspase-7 (Homo sapiens), P55210; recombinant procaspase-7, Ac-DEVD-pNA absorbance 405 nm; D23A/D198A/D206A triple mutant, cannot self-cleave; scale: DMSO 0, 5 µM enzyme 100; activation, % at 8.5 µM; 0.093% of 330,000 active;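 active = percent activation above the screen-wide mean plus 3 SD, cut at about 25% in these data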
#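 Assay system: Uncleavable procaspase-7 mutant enzyme / Input: 2 µM procaspase-7 mutant as dispensed / Dosing: single nominal 8.5 µM compound dose, 0.8% DMSO final / Timing: 1 h enzyme–compound preincubation and 2 h substrate reaction, both 25 °C / Detection: p-Nitroaniline absorbance at 405 nm, read at 0 and 120 min / Replication: singlicate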
# IDE cell inh – human IDE inhibitors in live cells, primary screen, fluorescence polarization, HEK cells, FAbetaB substrate; Insulin-degrading enzyme (Homo sapiens), P14735; FAbetaB cleavage; inhibition, % at 5.59 µM; 0.41% of 320,000 active; AID 434962, 2010;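 active = percent inhibition above the average of all tested compounds plus 3 SD, set per screening campaign, cut at about 16% in these data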;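 also: IDE supplied by intact live HEK cells; FP after avidin binding of uncleaved biotin substrate so inhibition keeps polarization high; 0% = DMSO wells and 100% = 60 µM reference IDE inhibitor Ii1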
# PHOSPHO1 inh – PubChem AID 1565. recombinant PHOSPHO1, absorbance phosphatase assay. inhibition, % at 13.3 µM. 1.1% of 290,000 active. Phosphoethanolamine/phosphocholine phosphatase (Homo sapiens), Q8TCT1; in the data active = inhibition above about 60%
# Target sequence (Q8TCT1 whole entry, looked up): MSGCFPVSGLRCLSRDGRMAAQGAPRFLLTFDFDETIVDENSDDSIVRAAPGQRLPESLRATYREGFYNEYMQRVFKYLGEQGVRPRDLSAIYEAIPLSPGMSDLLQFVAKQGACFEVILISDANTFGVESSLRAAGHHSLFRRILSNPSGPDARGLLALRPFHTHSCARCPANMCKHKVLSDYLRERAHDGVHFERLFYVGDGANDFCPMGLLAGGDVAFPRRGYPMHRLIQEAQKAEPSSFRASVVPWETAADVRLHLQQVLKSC
# IDE act – human IDE activators in live cells, primary screen, fluorescence polarization, HEK cells, FAbeta-B substrate. activation, % at 5.96 µM. FAbeta-B cleavage; 0% vehicle, 100% cell-free pure enzyme wells. 0.073% of 340,000 active. Insulin-degrading enzyme (Homo sapiens), P14735;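 active = activation above the mean of all tested compounds plus 3 SD, set per screening campaign, cut at about 17% in these data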
# Casp3 UBC13 ctr – CASP3 inhibitor validation, counterassay for project on UBE2N polyubiquitination blockers, biochemical, one dose; Recombinant caspase-3, Caspase-Glo 3/7 luminescence, 60 min; inhibition, % at 20 µM; 4% of 1,400 active; shares compounds with UBC13 inh; AID 488856, 2010;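 active = mean inhibition across replicates above about 26%, limit read from the data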;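 also: plate controls were DMSO with caspase-3 for no effect and DMSO wells lacking enzyme for full effect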
# Target sequence (P42574 whole entry, looked up): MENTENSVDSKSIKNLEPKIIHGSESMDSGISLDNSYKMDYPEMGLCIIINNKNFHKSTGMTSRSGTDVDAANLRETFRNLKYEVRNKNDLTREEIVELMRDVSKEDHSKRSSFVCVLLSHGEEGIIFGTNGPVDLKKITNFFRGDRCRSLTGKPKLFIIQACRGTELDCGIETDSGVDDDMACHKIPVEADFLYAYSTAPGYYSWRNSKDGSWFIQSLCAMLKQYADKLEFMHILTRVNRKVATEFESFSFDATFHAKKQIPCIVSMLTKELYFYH
# UBC13 conf – UBC13 polyubiquitination inhibitors, single-point retest, confirmation, biochemical, TR-FRET, single concentration. inhibition, % at 10 µM. shares compounds with UBC13 inh. 68% of 1,400 active; in the data active = inhibition above about 45%
# The depositor's hits bear a star; x = not tested or not shown.
SMILES,proCasp3 act,UBC13 inh,procasp7 counter,IDE cell inh,PHOSPHO1 inh,IDE act,Casp3 UBC13 ctr,UBC13 conf
CCc1ccccc1NC(=O)CN1CCN(CC(=O)Nc2ccc3c(c2)OC2(CCCCC2)O3)CC1,x,x,x,x,x,7.1,x,x
CC1CCCCN1CCNC(=O)c1cc2c(=O)n(C)c3ccccc3c2n1C (stereo unspecified),-0.2,46.5*,5.5,1.6,15.2,2.8,1.8,46.3*
COc1ccc(Nc2nc(N3CCN(S(=O)(=O)N(C)C)CC3)nc3ccccc23)cc1,-1.7,9.5,-4.7,3.4,20.1,0.8,x,x
c1ccc(Nc2nc(NCc3ccco3)c3ccccc3n2)cc1,-7.8,48.0*,3.3,11.5,10.6,0.0,-0.8,76.5*
NNC(=O)c1snnc1-c1ccccc1,-9.3,4.0,-2.7,0.2,22.6,1.5,x,x
Cc1ccc(C(=O)NNC(=O)c2nn(-c3ccc(F)cc3)ccc2=O)cc1,-4.4,77.4*,-3.7,6.0,31.6,-1.3,-6.1,96.3*
CCN1CCN(CCNC(=O)CCCn2nc(C)c3c(C)n(-c4ccc(C)cc4)nc3c2=O)CC1,0.6,-5.2,-2.8,-4.0,20.7,0.7,x,x
CCCc1[nH]nc2c1C(c1cc(OC)cc(OC)c1)C(C#N)=C(N)O2 (stereo unspecified),-11.1,-1.3,-11.8,-0.5,5.7,0.1,x,x
Cc1cc2c(cc1C)NC(C)CC(=O)N2 (stereo unspecified),x,x,x,x,x,0.4,x,x
CSc1nncc(/C(C)=N/O)n1,9.6,-0.6,1.7,6.3,7.4,4.9,x,x
COc1ccc(-c2noc(CCC(=O)NCC3CCN(Cc4cccc(C)c4)CC3)n2)cc1,5.4,53.6*,-7.7,2.4,1.0,0.5,3.0,49.0*
Cc1sc2nc[nH]c(=S)c2c1-c1ccccc1,-2.5,3.5,-12.7,12.8,-7.3,-15.6,x,x
C/C(=N/NC(=O)CNC(=O)COc1ccccc1)c1ccc(Cl)cc1,-5.3,3.8,-0.9,1.3,18.5,1.9,x,x
Cc1cc2oc(=O)cc(CN(C)Cc3cccc(F)c3)c2cc1C,-3.0,-4.6,0.0,-0.7,32.6,3.5,x,x
COC(=O)Cc1cc(=O)[nH]c(Nc2nc3ccccc3o2)n1,-17.4,57.9*,4.8,-0.7,2.9,1.4,18.2,72.8*
COc1ccc(CNc2nc3ccccc3n2C)c(OC)c1,2.1,-13.5,3.2,1.3,-0.8,2.8,x,x
CCCCn1c(-c2cccs2)nc2nc3ccccc3nc21,0.6,56.0*,2.0,-1.1,27.4,3.3,-0.7,45.4*
CN(C)c1cccc(C(=O)Nc2cccc(S(=O)(=O)NC3=NCCC3)c2)c1,-1.2,3.3,-1.1,1.7,32.6,7.1,x,x
O=C(Nc1ccc(N2CCOCC2)cc1)c1ccc2nc(-c3ccco3)c(-c3ccco3)nc2c1,-9.4,-13.8,5.3,0.3,-26.0,-4.3,x,x
COC(=O)C1=C(C)N(Cc2ccccc2)C(=NCCc2c[nH]c3ccccc23)N[C@H]1c1cccc(C(F)(F)F)c1,-8.7,74.0*,-2.4,-0.9,x,16.3,0.7,86.3*
OCCN1CCN(CCCN2c3ccccc3Sc3ccc(Cl)cc32)CC1,6.8,90.3*,9.9,-0.4,1.1,0.8,-3.7,98.9*
Cc1cnc(NC(=O)c2ccc3c(c2)C(=O)N(Cc2cccnc2)C3=O)s1,0.7,-5.5,2.3,4.6,62.8*,-6.3,x,x
CC(C)C[C@H](N)c1cn([C@@H](Cc2cc3ccccc3[nH]2)C(=O)N2CCNCC2)nn1,2.9,71.9*,5.0,1.3,-7.6,2.5,7.4,76.6*
OCCN1CCN(CC/C=C2/c3ccccc3Sc3ccc(Cl)cc32)CC1,2.8,74.5*,0.4,6.0,x,-1.0,4.4,60.1*
O=C(NCCc1ccccc1)c1coc(=O)c(Br)c1,x,0.6,x,x,42.0,0.1,x,x
SMILES,proCasp3 act,UBC13 inh,procasp7 counter,IDE cell inh,PHOSPHO1 inh,IDE act,Casp3 UBC13 ctr,UBC13 conf
CCOC(=O)Cc1cc(=O)[nH]c(Nc2nc3ccccc3o2)n1,-3.3,82.5*,-3.2,-3.6,16.0,-3.7,45.1*,92.9*
CCCCCN=C(N)N/N=C/c1c[nH]c2ccc(OC)cc12,0.5,107.1*,-2.5,-12.2,x,13.7,-4.8,111.1*
O=c1cc(-c2cccs2)oc2ccc(Cl)cc12,7.4,-4.5,-1.3,8.8,15.9,-12.6,x,x
COC(=O)C1=C(C)N(Cc2ccccc2)C(=NCc2cccc(C(F)(F)F)c2)N[C@H]1c1cccc(C(F)(F)F)c1,3.9,89.6*,5.1,5.1,x,28.8*,3.8,94.1*
COc1ccccc1NC(=O)COC(=O)C12CC3CC(CC(Br)(C3)C1)C2,-2.1,49.5*,14.7,-3.0,x,2.7,-2.9,43.7
O=C1/C(=C/c2cccc([N+](=O)[O-])c2)CSc2ccc(Cl)cc21,-1.2,48.6*,4.4,-1.9,33.4,3.1,0.7,82.7*
N#Cc1c(Oc2ccc3ccccc3c2)sc(C(=O)c2ccccc2)c1N,8.3,12.0,14.5,2.8,30.0,0.8,x,x
Cc1cc(C(=O)NNC(=S)NC(=O)/C=C/c2ccccc2Cl)n[nH]1,-17.2,91.6*,-20.0,1.3,93.6*,4.0,-5.9,88.8*
COc1cc2c3nnc(-c4ccc(F)cc4)c-3cn(Cc3ccc(F)cc3)c2cc1OC,-7.2,65.4*,1.5,6.2,12.2,-4.7,-4.1,41.0
C#CCOCCOCCOCCNc1nc(N2CCN(C(=O)C([C@@H](C)O)n3cc([C@@H](N)CCCCN)nn3)CC2)nc(N2CCN(C(=O)[C@H](CO)n3cc([C@@H](N)C(C)C)nn3)CC2)n1 (stereo partly specified),6.4,104.9*,11.3,-4.1,x,5.4,-5.2,110.7*
O=C(NNC(=O)c1nn(-c2ccc(F)cc2)ccc1=O)c1ccc(Cl)cc1,7.2,70.7*,8.2,0.9,2.1,x,-2.9,87.7*
CCC(C(=O)NCCc1c[nH]c2cc(OC)ccc12)c1ccccc1 (stereo unspecified),-4.0,34.7,-3.6,-1.8,46.3,-2.0,x,x

# Screening data from PubChem.
